This is an account of results in ChEMBL document CHEMBL3994602, “Termisoflavones A-C, Isoflavonoid Glycosides from Termite-Associated Streptomyces sp. RB1” (2016).

Common to all, as to type: functional
In one assay the test system is Escherichia coli. As to the kind of experiment: Antibacterial activity against Escherichia coli DH10B by EUCAST method. To be noted: K-12 substr. DH10B. The gist of the method:
(§1)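 Minimal inhibitory concentrations were determined by the EUCAST method, with streptomycin sulfate as the positive control.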

A further assay relates to Staphylococcus aureus. Nature of the assay: Antibacterial activity against Staphylococcus aureus NCTC 8325-4 by EUCAST method. The gist of the method: as §1
The next assay has as its system Candida albicans. Nature of the assay: Antifungal activity against Candida albicans SC5314 by CLSI M27-A3 broth microdilution method. The gist of the method: (§2)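 MICs were determined by broth microdilution following CLSI standard M27-A3, with fluconazole as the positive control.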
(In general: Broth dilution looks for growth in wells or tubes with falling amounts of substance.)

The next assay deals with Cryptococcus neoformans. As to the kind of experiment: Antifungal activity against Cryptococcus neoformans H99 by CLSI M27-A3 broth microdilution method. To be noted: var grubii H99. The gist of the method: as §2
The subject of a further assay is LLC-PK1. Nature of the assay: Renoprotective activity in pig LLC-PK1 cells assessed as inhibition of cisplatin-induced damage by measuring cell viability up to 100 uM preincubated for 24 hrs followed by addition of Ez-Cytox reagent and measured after 2 hrs relative to control. In a few lines: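 LLC-PK1 pig kidney epithelial cells were cultured in DMEM with 10% FBS, 1% penicillin/streptomycin and 4 mM L-glutamine at 37 °C, 5% CO2. Cells were seeded at 1 × 10^4 per well and allowed to adhere for 2 h. Test sample and/or 25 μM cisplatin were added and incubated for 24 h. Medium was replaced with serum-free medium plus Ez-Cytox for 2 h at 37 °C, then absorbance was read at 450 nm. N-acetyl cysteine was the positive control.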

The structures appear in SMILES notation. The source made the active and inactive calls. No cut-off for these calls is given here.

On to `C[C@@H]1O[C@@H](Oc2ccc(-c3coc4cc(O[C@@H]5O[C@@H](C)[C@H](O)[C@@H](O)[C@H]5O)cc(O)c4c3=O)cc2)[C@H](O)[C@H](O)[C@H]1O`, for which the minimal inhibitory concentration (MIC) against Escherichia coli, in the assay with Staphylococcus aureus, against Candida albicans and with Cryptococcus neoformans was > 100 µg/mL throughout. For the same molecule, in the assay with LLC-PK1 (Sus scrofa), the outcome was Active.
Take `CO[C@@H]1[C@@H](O)[C@H](C)O[C@@H](Oc2ccc(-c3coc4cc(O[C@@H]5O[C@@H](C)[C@H](O)[C@@H](OC)[C@H]5O)ccc4c3=O)cc2)[C@@H]1O`: the MIC in the assay on Escherichia coli, in the assay with Staphylococcus aureus, in the assay with Candida albicans and against Cryptococcus neoformans was > 100 µg/mL each time. In addition, the result in the assay with LLC-PK1 (Sus scrofa) was Active.
Turning to `CO[C@@H]1[C@@H](O)[C@H](C)O[C@@H](Oc2ccc(-c3coc4cc(O[C@@H]5O[C@@H](C)[C@H](O)[C@@H](O)[C@H]5O)cc(O)c4c3=O)cc2)[C@@H]1O`, the MIC in the assay with Escherichia coli, in the assay with Staphylococcus aureus, against Candida albicans and against Cryptococcus neoformans was > 100 µg/mL throughout.
For the molecule `CO[C@@H]1[C@@H](O)[C@H](C)O[C@@H](Oc2ccc(-c3coc4cc(O[C@@H]5O[C@@H](C)[C@H](O)[C@@H](OC)[C@H]5O)cc(O)c4c3=O)cc2)[C@@H]1O`, the MIC against Escherichia coli, against Staphylococcus aureus, against Candida albicans and with Cryptococcus neoformans was > 100 µg/mL each time. In addition, the result in the assay with LLC-PK1 (Sus scrofa) was Active.
Turning to `COc1cc2c(=O)c(-c3ccc(O)cc3)coc2cc1O[C@@H]1O[C@@H](C)[C@H](O)[C@@H](O)[C@H]1O`, the MIC with Escherichia coli, in the assay on Staphylococcus aureus, against Candida albicans and against Cryptococcus neoformans was > 100 µg/mL in each case.
As for `C[C@@H]1O[C@@H](Oc2cc(O)c3c(=O)c(-c4ccc(O)cc4)coc3c2)[C@H](O)[C@H](O)[C@H]1O`, the minimal inhibitory concentration (MIC) in the assay with Escherichia coli, in the assay on Staphylococcus aureus, in the assay on Candida albicans and in the assay with Cryptococcus neoformans was > 100 µg/mL in each case. The outcome in the assay with LLC-PK1 (Sus scrofa) was Active.
`O=c1c(-c2ccc(O)cc2)coc2cc(O[C@@H]3O[C@H](CO)[C@@H](O)[C@H](O)[C@H]3O)ccc12` [DAIDZIN]: the MIC in the assay with Escherichia coli, against Staphylococcus aureus, with Candida albicans and with Cryptococcus neoformans was > 100 µg/mL throughout. Besides, the Activity with LLC-PK1 is >80%.
`O=c1c(-c2ccc(O)cc2)coc2cc(O)ccc12` [DAIDZEIN]: the minimum inhibitory concentration (MIC) in the assay with Escherichia coli, in the assay on Staphylococcus aureus, against Candida albicans and in the assay with Cryptococcus neoformans was > 100 µg/mL each time. In addition, in the assay with LLC-PK1 (Sus scrofa), the outcome was Active.
Take `C[C@@H]1O[C@@H](Oc2ccc3c(=O)c(-c4ccc(O)cc4)coc3c2)[C@H](O)[C@H](O)[C@H]1O`: the MIC against Escherichia coli, with Staphylococcus aureus, in the assay with Candida albicans and against Cryptococcus neoformans was > 100 µg/mL throughout. Further, in the assay on LLC-PK1, the Activity was >80%.
In the case of `C[C@@H]1O[C@@H](Oc2ccc(-c3coc4cc(O[C@@H]5O[C@@H](C)[C@H](O)[C@@H](O)[C@H]5O)ccc4c3=O)cc2)[C@H](O)[C@H](O)[C@H]1O`, the minimal inhibitory concentration (MIC) with Escherichia coli, with Staphylococcus aureus, against Candida albicans and against Cryptococcus neoformans was > 100 µg/mL in each case. Further, in the assay with LLC-PK1 (Sus scrofa), the outcome was Active.
Turning to `O=c1c(-c2ccc(O)cc2)coc2cc(O[C@@H]3O[C@H](CO)[C@@H](O)[C@H](O)[C@H]3O)cc(O)c12` [GENISTIN], the MIC in the assay on Escherichia coli, against Staphylococcus aureus, in the assay on Candida albicans and in the assay on Cryptococcus neoformans was > 100 µg/mL each time. Further, in the assay on LLC-PK1 (Sus scrofa), the outcome was Active.
